Myeloid diff MLP: induction of myeloid progenitor differentiation, primary screen, cell-based, flow cytometry, MLPCN library. actives 1% (n = 360,000). AID 624256, 2012. calls only at 10 µM. ER-HoxA9 myeloid progenitors, lysozyme-GFP differentiation;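 active = normalized GFP-positive differentiation at or above the plate's own cutoff, the solvent-only control mean plus 3 SD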;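 also: cells exposed to compound for four days before flow analysis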
Pemphigus Ab inh: inhibitors of pemphigus antibody binding to DSG3, primary screen, biochemical, bead-based, flow cytometry, scFv-GFP; DSG3-coupled beads, scFv-anti-DSG3-GFP binding; hits give low values; actives 0.48% (n = 310,000); Desmoglein-3 (Homo sapiens), P32926; AID 588358, 2011; binding (percent of control), % at 10 µM;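 active = binding more than 3 SD below its plate's average and above zero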;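 also: hits lower antibody fragment binding to DSG3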
Vif imaging: HIV Vif self-association inhibitors, primary screen, imaging, HEK293T, single point | HEK293T cells, Vif self-association by quenched fluorescence, 24 h | inhibition, % at 7.49 µM | actives 0.35% (n = 340,000) | AID 602346, 2012; in the data active = inhibition above about 50%, passing the limit was not always enough
T cell modulator: modulators of CD8 T cell-vesicle binding, primary screen, mouse 2C CD8+ T cells, flow cytometry; response (vesicle binding), % at 7 µM; actives 0.068% (n = 330,000); 2C CD8+ T cell-vesicle binding; hits give low values; AID 2052, 2009;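 active = response, share of CD8 T cells binding vesicles, and their 90th percentile fluorescence all below set limits, cut at about 80% in these data, passing the limit was not always enough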;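 also: values below 100% mean blocked vesicle binding to the CD8+ T cells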
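Material: 2C TCR transgenic mouse naive CD8+ T cells, MACS-purified. Also added: QL9-charged Drosophila Ld/ICAM-1/B7-1 vesicles. Timing: binding 1.5 h at 37 °C. Measured by: high-throughput flow cytometry with anti-B7-1 and anti-CD8 staining. Read-out: percent CD8+ FL2 mean versus row control. Controls: Unloaded micro-vesicles (low), QL9 vesicles with 0.7% DMSO (high).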
Myeloid diff: inducers of myeloid progenitor differentiation, confirmation, cell-based, GFP/Mac1 flow cytometry, cherry pick 01; shares compounds with Myeloid diff MLP; ER-HoxA9 myeloid progenitors, GFP/Mac1 double-positive flow; calls only; actives 2% (n = 2,300); AID 651706, 2012;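 active = share of green or green-and-red cells above 9 and 9% in run 1 or 4 and 3% in run 2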
GFP autofluor: flagged as fluorescent in myeloid differentiation counter-screen; actives 7.4% (n = 2,300); fluorescence response, % (no concentration beside the values); ER-HoxA9 myeloid progenitors, no estrogen, GFP autofluorescence flow cytometry; vehicle wells 0%, positive control 100%; shares compounds with Myeloid diff MLP; AID 651707;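 active = over 5% cells positive for green fluorescent reporter, or over 2% positive for both it and APC stain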;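 also: range taken on the double positive population between DMSO and positive control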
* marks the source's active call; other numbers are inactive results; i = inactive; . = no result shown; + = active, no number. Shown are actives, neighbours in structure and some others; about 1.7% of the full set was active somewhere.

SMILES	Myeloid diff MLP	Pemphigus Ab inh	Vif imaging	T cell modulator	Myeloid diff	GFP autofluor
CCCCC(=O)N(C)c1c(CC)nc2c(OCC(=O)C(C)(C)C)cccn12	i	.	.	.	.	.
CCOc1cc(C(=S)N2CCOCC2)ccc1OC(=O)/C=C/c1ccc(OC)c(OC)c1	i	98	2	170	i	0
COc1ccccc1C(=O)NNC1=C(C(=O)C(F)(F)F)CCC1	+	103	9	565	i	2
Cn1cnnc1Sc1nc2ccccc2nc1NS(=O)(=O)c1ccccc1	i	101	24	494	i	0
CN(CCCn1ccc(N)nc1=O)Cc1ccco1	i	110	-3	.	.	.
Cc1ccc(S(=O)(=O)N2[C@@H](c3ccc(C(C)(C)C)cc3)C(C(=O)O)=CC[C@H]2c2ccc(C(C)C)cc2)cc1	i	100	.	0	.	.
CC1=C(C(=O)Nc2ccccc2Cl)C(c2ccc(N(C)C)cc2)NC(=O)N1 (configuration not stated)	+	157	8	164	i	0
COCCn1c(SCc2cccc([N+](=O)[O-])c2)nc2ccccc2c1=O	i	130	-2	198	.	.
Cn1c(N)nc2nc[nH]c2c1=S	i	114	2	.	i	0
CCCn1c(=N)n(CC(O)COc2ccc(C)cc2)c2ccccc21 (configuration not stated)	i	111	7	152	.	.
CCc1nc2ccc(C(=O)N(C)Cc3ccco3)cn2c1N(CC)Cc1cccc(Br)c1	i	.	11	.	.	.
COc1ccc(NC(=O)c2cccc([N+](=O)[O-])c2)cc1	i	103	27	236	.	.
CCOC(=O)c1c(C)oc2ccc(NS(=O)(=O)c3cccs3)cc12	.	124	-3	490	i	0
O=C1C=C(c2ccc(-c3ccccc3)cc2)C[C@@H](c2ccc(Cl)cc2)C1	i	95	-4	104	i	0
O=C(c1cnc(Cl)c(Cl)c1)N1CCN(S(=O)(=O)c2cccs2)CC1	i	97	1	.	.	.
CC1CCN(CCCNC(=O)c2cc3c(=O)n(C)c4ccccc4c3n2C)CC1	i	108	-1	95	i	0
CCCNC(=O)C1(C)CCN(C(=O)c2ccccc2OC)C1 (configuration not stated)	i	.	8	.	.	.
CCCCN(CCCNC(=S)NCCCc1cnc[nH]1)c1ccc(Br)cn1	i	.	-16	.	.	.
CC(C)OC(=O)CCCN1C(=O)c2ccc(N)cc2C1=O	i	107	6	403	.	.
Cc1cccn2cc(COc3ccc(-c4ccccc4)cc3)nc12	+	.	-9	.	+	1
CCN1C(=O)[C@@H]2[C@@H](c3ccc(-c4cccc(Cl)c4)c(OC)c3)N3CCCC[C@@]3(C(=O)OC)[C@@H]2C1=O	+	100	1	629	i	0
O=[N+]([O-])c1ccc(/C=C/c2nc3ccc([N+](=O)[O-])cc3[nH]2)cc1	+	90	-8	312	i	0
N#CCc1nc2n(n1)Cc1ccccc1-2	i	85	9	472	i	0
CCc1ccc(N2C(=O)CN(Cc3ccc(OC)c(OC)c3)C2=S)cc1	+	99	11	578	i	2
Cc1cccc(NC(=S)N(CCCN2CCOCC2)Cc2ccccn2)c1	i	120	-4	104	.	.

Assay outcomes (PubChem)
